# Laboratory results as given in ChEMBL document CHEMBL5705900, “PF-06463922 is a potent and selective next-generation ROS1/ALK inhibitor capable of blocking crizotinib-resistant ROS1 mutations” (Proc Natl Acad Sci U S A, 2015).
# The source made the active and inactive calls. The rule behind the calls is not given here.
# Target: T1, Proto-oncogene tyrosine-protein kinase ROS (Homo sapiens, UniProt P08922)
# Assay: Binding affinity to recombinant human ROS1 assessed as inhibition constant in presence of ATP by microfluidic mobility shift assay
# Settings: not given
# T1 sequence (P08922 whole entry): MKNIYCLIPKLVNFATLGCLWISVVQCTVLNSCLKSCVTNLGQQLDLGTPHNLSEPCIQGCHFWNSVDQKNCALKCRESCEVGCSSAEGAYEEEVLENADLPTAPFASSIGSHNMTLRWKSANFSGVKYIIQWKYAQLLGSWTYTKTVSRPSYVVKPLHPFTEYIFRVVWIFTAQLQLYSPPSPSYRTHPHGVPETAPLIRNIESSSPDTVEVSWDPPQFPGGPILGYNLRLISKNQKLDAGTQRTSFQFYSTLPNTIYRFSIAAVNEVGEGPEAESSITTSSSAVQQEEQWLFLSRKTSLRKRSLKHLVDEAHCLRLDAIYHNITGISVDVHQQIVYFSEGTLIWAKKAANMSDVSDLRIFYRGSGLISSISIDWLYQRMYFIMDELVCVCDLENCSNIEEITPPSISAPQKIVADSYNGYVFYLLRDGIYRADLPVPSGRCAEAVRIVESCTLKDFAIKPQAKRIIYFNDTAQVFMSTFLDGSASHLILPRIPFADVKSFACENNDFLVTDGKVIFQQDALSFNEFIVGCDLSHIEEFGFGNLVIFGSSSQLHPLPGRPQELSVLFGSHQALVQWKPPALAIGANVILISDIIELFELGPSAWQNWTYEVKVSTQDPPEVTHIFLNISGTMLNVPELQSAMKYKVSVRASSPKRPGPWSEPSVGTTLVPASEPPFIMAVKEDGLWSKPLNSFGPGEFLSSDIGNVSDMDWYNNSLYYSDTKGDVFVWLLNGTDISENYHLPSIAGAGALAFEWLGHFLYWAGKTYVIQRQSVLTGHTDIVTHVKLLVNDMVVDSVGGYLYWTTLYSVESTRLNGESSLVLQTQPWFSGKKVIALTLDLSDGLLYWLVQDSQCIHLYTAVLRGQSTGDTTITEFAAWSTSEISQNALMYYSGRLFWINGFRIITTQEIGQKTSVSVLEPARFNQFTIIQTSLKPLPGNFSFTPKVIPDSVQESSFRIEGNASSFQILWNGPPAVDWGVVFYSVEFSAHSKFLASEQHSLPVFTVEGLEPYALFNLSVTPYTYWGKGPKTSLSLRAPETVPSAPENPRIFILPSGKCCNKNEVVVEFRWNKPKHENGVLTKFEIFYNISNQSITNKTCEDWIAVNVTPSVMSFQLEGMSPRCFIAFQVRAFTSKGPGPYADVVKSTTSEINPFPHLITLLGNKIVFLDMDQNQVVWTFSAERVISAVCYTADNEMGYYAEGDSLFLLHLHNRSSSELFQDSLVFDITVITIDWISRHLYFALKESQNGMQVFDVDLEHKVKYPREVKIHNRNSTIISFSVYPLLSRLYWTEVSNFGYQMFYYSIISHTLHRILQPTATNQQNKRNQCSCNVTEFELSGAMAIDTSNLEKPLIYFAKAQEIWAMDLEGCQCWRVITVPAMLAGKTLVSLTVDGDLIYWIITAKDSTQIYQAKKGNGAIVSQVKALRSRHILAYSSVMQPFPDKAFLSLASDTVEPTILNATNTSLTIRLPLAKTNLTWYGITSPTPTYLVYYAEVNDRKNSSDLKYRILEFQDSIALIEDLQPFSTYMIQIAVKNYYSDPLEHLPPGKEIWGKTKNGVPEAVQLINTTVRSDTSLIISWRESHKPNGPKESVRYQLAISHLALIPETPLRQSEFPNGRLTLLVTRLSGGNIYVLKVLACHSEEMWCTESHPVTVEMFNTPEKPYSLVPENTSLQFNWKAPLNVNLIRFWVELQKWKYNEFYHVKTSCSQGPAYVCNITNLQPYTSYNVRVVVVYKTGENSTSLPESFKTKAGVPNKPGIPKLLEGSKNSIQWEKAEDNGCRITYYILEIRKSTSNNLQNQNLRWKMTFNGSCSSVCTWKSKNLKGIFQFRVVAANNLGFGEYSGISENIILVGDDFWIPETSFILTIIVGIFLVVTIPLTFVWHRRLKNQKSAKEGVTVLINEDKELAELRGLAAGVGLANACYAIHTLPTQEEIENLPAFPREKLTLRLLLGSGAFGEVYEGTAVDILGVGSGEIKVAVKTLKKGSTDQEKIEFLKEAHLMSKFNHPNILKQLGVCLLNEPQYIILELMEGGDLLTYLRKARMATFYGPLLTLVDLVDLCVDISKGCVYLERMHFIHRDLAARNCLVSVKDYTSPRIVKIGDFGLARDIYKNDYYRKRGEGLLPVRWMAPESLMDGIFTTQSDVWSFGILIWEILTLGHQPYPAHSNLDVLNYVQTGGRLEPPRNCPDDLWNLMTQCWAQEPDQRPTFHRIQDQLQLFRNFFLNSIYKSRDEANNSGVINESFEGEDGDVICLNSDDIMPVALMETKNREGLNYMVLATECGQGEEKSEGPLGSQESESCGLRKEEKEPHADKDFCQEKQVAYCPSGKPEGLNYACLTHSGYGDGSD
row,Ki,SMILES
1,2400 nM,CCc1cc2c(cc1N1CCC(N3CCOCC3)CC1)C(C)(C)c1[nH]c3cc(C#N)ccc3c1C2=O [ALECTINIB]

# Tested on: Proto-oncogene tyrosine-protein kinase ROS (Homo sapiens), P08922 [L2026M]
# Sequence (P08922 whole entry L2026M): as the sequence (P08922 whole entry) above, with L2026M counted along it
# Assay: Inhibition of recombinant human ROS1 L2026M mutant in presence of ATP by microfluidic mobility shift assay
# Settings: dose 0.001-1000 nM
row,inhibition,SMILES
1,Dose-Dependent Effect,COc1cc2c(Oc3ccc(NC(=O)C4(C(=O)Nc5ccc(F)cc5)CC4)cc3F)ccnc2cc1OCCCN1CCOCC1 [FORETINIB]
2,Dose-Dependent Effect,CCc1cc2c(cc1N1CCC(N3CCOCC3)CC1)C(C)(C)c1[nH]c3cc(C#N)ccc3c1C2=O [ALECTINIB]

# Target: T1, Proto-oncogene tyrosine-protein kinase ROS
# Assay: Inhibition of recombinant human ROS1 in presence of ATP by microfluidic mobility shift assay
# Settings: dose 0.001-1000 nM
row,inhibition,SMILES
1,Dose-Dependent Effect,COc1cc2c(Oc3ccc(NC(=O)C4(C(=O)Nc5ccc(F)cc5)CC4)cc3F)ccnc2cc1OCCCN1CCOCC1 [FORETINIB]
2,Dose-Dependent Effect,CCc1cc2c(cc1N1CCC(N3CCOCC3)CC1)C(C)(C)c1[nH]c3cc(C#N)ccc3c1C2=O [ALECTINIB]

# Tested on: Proto-oncogene tyrosine-protein kinase ROS (Homo sapiens), P08922 [G2032R]
# Sequence (P08922 whole entry G2032R): as the sequence (P08922 whole entry) above, with G2032R counted along it
# Assay: Inhibition of recombinant human ROS1 G2032R mutant in presence of ATP by microfluidic mobility shift assay
# Settings: dose 0.001-1000 nM
row,inhibition,SMILES
1,Dose-Dependent Effect,COc1cc2c(Oc3ccc(NC(=O)C4(C(=O)Nc5ccc(F)cc5)CC4)cc3F)ccnc2cc1OCCCN1CCOCC1 [FORETINIB]
2,inactive,CCc1cc2c(cc1N1CCC(N3CCOCC3)CC1)C(C)(C)c1[nH]c3cc(C#N)ccc3c1C2=O [ALECTINIB]

# Target: SLC34A2-ROS1 (Homo sapiens, UniProt P08922)
# Assay: Inhibition of SLC34A2-ROS1 fusion protein expressed in human HCC78 cells assessed as inhibition of phosphorylated ROS1 incubated for 1 hr by ELISA analysis
# Type: cell-based
# Settings: not given
row,IC50,SMILES
1,> 1000 nM,CCc1cc2c(cc1N1CCC(N3CCOCC3)CC1)C(C)(C)c1[nH]c3cc(C#N)ccc3c1C2=O [ALECTINIB]

# Target: T2, H-2 class II histocompatibility antigen gamma chain/Proto-oncogene tyrosine-protein kinase ROS (Mus musculus, UniProt Q78DX7)
# T2 sequence (Q78DX7 whole entry): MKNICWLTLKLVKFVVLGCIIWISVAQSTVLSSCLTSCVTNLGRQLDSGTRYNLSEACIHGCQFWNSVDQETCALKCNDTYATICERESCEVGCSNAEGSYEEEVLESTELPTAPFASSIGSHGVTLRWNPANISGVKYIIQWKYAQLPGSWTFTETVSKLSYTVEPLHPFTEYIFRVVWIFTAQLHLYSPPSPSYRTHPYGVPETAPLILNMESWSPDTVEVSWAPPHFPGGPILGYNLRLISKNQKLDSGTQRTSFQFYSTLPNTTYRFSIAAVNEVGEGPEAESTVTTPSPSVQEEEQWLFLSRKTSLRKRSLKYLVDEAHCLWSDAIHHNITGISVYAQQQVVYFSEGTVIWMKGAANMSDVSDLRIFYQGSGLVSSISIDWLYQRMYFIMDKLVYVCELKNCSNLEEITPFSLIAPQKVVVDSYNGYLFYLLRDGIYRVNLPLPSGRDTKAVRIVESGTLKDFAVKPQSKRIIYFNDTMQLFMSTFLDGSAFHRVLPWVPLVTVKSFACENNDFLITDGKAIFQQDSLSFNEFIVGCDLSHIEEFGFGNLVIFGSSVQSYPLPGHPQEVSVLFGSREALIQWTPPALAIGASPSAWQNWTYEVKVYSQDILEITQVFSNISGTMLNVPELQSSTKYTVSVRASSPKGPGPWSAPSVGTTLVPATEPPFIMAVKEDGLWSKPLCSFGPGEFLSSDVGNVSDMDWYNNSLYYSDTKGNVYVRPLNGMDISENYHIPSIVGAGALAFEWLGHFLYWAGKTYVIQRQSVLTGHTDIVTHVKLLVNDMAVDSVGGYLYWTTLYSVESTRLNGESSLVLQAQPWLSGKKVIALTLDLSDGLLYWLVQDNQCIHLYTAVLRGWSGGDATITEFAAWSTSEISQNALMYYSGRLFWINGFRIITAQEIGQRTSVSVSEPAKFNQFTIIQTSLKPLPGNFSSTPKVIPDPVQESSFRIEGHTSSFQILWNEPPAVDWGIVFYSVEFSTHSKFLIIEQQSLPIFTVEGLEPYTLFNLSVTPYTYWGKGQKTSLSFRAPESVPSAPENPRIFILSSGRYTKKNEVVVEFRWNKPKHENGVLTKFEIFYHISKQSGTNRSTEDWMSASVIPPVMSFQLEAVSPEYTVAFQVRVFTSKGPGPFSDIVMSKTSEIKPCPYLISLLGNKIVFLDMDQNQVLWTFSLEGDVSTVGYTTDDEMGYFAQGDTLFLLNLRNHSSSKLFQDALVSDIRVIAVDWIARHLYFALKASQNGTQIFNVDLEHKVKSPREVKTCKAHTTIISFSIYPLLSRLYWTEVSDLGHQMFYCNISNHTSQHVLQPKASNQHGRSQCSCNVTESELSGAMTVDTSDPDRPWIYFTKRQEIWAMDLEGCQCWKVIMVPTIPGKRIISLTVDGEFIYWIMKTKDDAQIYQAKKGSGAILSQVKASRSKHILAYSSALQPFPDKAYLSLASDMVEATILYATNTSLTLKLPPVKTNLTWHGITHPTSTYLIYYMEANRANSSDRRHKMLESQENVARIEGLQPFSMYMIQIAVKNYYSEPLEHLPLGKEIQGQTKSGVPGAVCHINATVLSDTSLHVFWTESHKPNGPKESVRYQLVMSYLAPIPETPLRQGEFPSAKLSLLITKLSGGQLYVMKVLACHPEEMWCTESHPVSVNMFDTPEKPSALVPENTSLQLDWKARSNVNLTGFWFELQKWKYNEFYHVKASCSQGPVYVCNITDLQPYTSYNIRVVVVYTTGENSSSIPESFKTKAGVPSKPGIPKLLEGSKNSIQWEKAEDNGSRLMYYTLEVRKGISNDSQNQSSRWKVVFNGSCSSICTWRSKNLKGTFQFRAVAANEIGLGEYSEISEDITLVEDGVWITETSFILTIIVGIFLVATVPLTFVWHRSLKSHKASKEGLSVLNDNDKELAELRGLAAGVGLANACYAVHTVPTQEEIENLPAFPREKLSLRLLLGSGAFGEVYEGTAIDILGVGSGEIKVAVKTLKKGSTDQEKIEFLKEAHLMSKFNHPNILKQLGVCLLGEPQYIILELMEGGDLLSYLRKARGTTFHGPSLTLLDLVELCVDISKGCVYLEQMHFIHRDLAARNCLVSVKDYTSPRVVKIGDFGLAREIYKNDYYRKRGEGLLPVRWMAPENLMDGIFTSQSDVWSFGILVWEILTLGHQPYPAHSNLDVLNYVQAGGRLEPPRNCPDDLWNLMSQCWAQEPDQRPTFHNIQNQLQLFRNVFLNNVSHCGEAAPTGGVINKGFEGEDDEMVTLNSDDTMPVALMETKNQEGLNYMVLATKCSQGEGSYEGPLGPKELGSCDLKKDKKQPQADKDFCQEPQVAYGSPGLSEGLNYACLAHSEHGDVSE
# T2 sequence (P04441 whole entry, further chain): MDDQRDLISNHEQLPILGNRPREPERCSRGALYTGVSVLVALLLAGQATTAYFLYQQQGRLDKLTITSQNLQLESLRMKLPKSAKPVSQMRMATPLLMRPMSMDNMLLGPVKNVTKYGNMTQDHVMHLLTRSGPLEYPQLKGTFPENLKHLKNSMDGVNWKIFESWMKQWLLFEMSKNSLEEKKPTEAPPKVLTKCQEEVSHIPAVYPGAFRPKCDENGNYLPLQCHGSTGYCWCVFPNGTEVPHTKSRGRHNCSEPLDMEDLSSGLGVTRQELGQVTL
# Assay: Inhibition of CD74-ROS1 expressed in mouse BaF3 cells assessed as inhibition of phosphorylated ROS1 incubated for 1 hr by ELISA analysis
# Type: cell-based
# Settings: not given
# Outline: (§1)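 Cells seeded in growth medium with 0.5% serum and incubated overnight; compounds diluted in serum-free medium, added for 1 h, then medium aspirated. Lysates assayed for phospho-ROS1 (Tyr2274) by sandwich ELISA. IC50 from four-parameter concentration-response curve fit. Engineered lines made by retroviral transduction (pMSCV) with puromycin or hygromycin selection for 5 d.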
row,IC50,SMILES
1,3.8 nM,COc1cc2c(Oc3ccc(NC(=O)C4(C(=O)Nc5ccc(F)cc5)CC4)cc3F)ccnc2cc1OCCCN1CCOCC1 [FORETINIB]
2,> 10000 nM,CCc1cc2c(cc1N1CCC(N3CCOCC3)CC1)C(C)(C)c1[nH]c3cc(C#N)ccc3c1C2=O [ALECTINIB]

# Tested on: not listed separately
# Assay: Inhibition of CD74-ROS1 G2032R mutant expressed in mouse BaF3 cells assessed as inhibition of phosphorylated ROS1 incubated for 1 hr by ELISA analysis
# Type: cell-based
# Settings: BaF3, 1 h
# Outline: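 BaF3 cells retrovirally engineered to express CD74-ROS1 G2032R, seeded in growth medium with 0.5% serum overnight. Compounds diluted in serum-free medium, added for 1 h, then aspirated. Lysates assayed for phospho-ROS1 (Tyr2274) by sandwich ELISA; IC50 from four-parameter concentration-response curve fit.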
row,IC50,SMILES
1,88 nM,COc1cc2c(Oc3ccc(NC(=O)C4(C(=O)Nc5ccc(F)cc5)CC4)cc3F)ccnc2cc1OCCCN1CCOCC1 [FORETINIB]
2,> 10000 nM,CCc1cc2c(cc1N1CCC(N3CCOCC3)CC1)C(C)(C)c1[nH]c3cc(C#N)ccc3c1C2=O [ALECTINIB]

# Tested on: not listed separately
# Assay: Inhibition of CD74-ROS1 L2026M mutant expressed in mouse BaF3 cells assessed as inhibition of phosphorylated ROS1 incubated for 1 hr by ELISA analysis
# Type: cell-based
# Settings: BaF3, 1 h
row,IC50,SMILES
1,> 10 µM,CCc1cc2c(cc1N1CCC(N3CCOCC3)CC1)C(C)(C)c1[nH]c3cc(C#N)ccc3c1C2=O [ALECTINIB]

# Target: T2, H-2 class II histocompatibility antigen gamma chain/Proto-oncogene tyrosine-protein kinase ROS
# Assay: Inhibition of CD74-ROS1 expressed in mouse NIH3T3 cells assessed as inhibition of phosphorylated ROS1 incubated for 1 hr by ELISA analysis
# Type: cell-based
# Settings: not given
# Outline: as §1
row,IC50,SMILES
1,5.47 nM,COc1cc2c(Oc3ccc(NC(=O)C4(C(=O)Nc5ccc(F)cc5)CC4)cc3F)ccnc2cc1OCCCN1CCOCC1 [FORETINIB]
2,> 5000 nM,CCc1cc2c(cc1N1CCC(N3CCOCC3)CC1)C(C)(C)c1[nH]c3cc(C#N)ccc3c1C2=O [ALECTINIB]

# Target: T3, Golgi-associated PDZ and coiled-coil motif-containing protein/Proto-oncogene tyrosine-protein kinase ROS (Mus musculus, UniProt Q78DX7)
# T3 sequence (Q78DX7 whole entry, other chains not shown, the tested form may be a part, canonical isoform): as the sequence (Q78DX7 whole entry) above
# Assay: Inhibition of FIG-ROS1 short isoform fusion protein expressed in mouse NIH3T3 cells assessed as inhibition of phosphorylated ROS1 incubated for 1 hr by ELISA analysis
# Type: cell-based
# Settings: not given
# Outline: as §1
row,IC50,SMILES
1,6.1 nM,COc1cc2c(Oc3ccc(NC(=O)C4(C(=O)Nc5ccc(F)cc5)CC4)cc3F)ccnc2cc1OCCCN1CCOCC1 [FORETINIB]
2,> 5000 nM,CCc1cc2c(cc1N1CCC(N3CCOCC3)CC1)C(C)(C)c1[nH]c3cc(C#N)ccc3c1C2=O [ALECTINIB]

# Target: T3, Golgi-associated PDZ and coiled-coil motif-containing protein/Proto-oncogene tyrosine-protein kinase ROS
# Assay: Inhibition of FIG-ROS1 long isoform fusion protein expressed in mouse NIH3T3 cells assessed as inhibition of phosphorylated ROS1 incubated for 1 hr by ELISA analysis
# Type: cell-based
# Settings: not given
# Outline: as §1
row,IC50,SMILES
1,5.6 nM,COc1cc2c(Oc3ccc(NC(=O)C4(C(=O)Nc5ccc(F)cc5)CC4)cc3F)ccnc2cc1OCCCN1CCOCC1 [FORETINIB]
2,> 5000 nM,CCc1cc2c(cc1N1CCC(N3CCOCC3)CC1)C(C)(C)c1[nH]c3cc(C#N)ccc3c1C2=O [ALECTINIB]

# Tested on: HCC78
# Assay: Antiproliferative activity against human HCC78 cells harboring SLC34A2-ROS1 fusion protein assessed as reduction in cell viability incubated for 72 hrs by CellTiter-Glo assay
# Type: functional, cell-based
# Settings: HCC78, 72 h
# Outline: (§2)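 HCC78 NSCLC cells seeded in growth medium with 10% FBS, cultured overnight at 37 °C, then exposed to serial compound dilutions for 72 h at 37 °C. Relative cell number read by CellTiter-Glo luminescence; IC50 from four-parameter concentration-response curve fit.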
row,IC50,SMILES
1,19 nM,COc1cc2c(Oc3ccc(NC(=O)C4(C(=O)Nc5ccc(F)cc5)CC4)cc3F)ccnc2cc1OCCCN1CCOCC1 [FORETINIB]
2,> 10000 nM,CCc1cc2c(cc1N1CCC(N3CCOCC3)CC1)C(C)(C)c1[nH]c3cc(C#N)ccc3c1C2=O [ALECTINIB]

# Tested on: BaF3
# Assay: Antiproliferative activity against mouse BaF3 cells harboring CD74-ROS1 G2032R mutant assessed as reduction in cell viability incubated for 72 hrs by CellTiter-Glo assay
# Type: functional, cell-based
# Settings: BaF3, 72 h
# Outline: (§3)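 BaF3 cells engineered by pMSCV retroviral transduction (puromycin or hygromycin selection, 5 d, pooled populations) with CD74-ROS1 fusion variants. Seeded in growth medium with 10% FBS overnight at 37 °C, then serial compound dilutions for 72 h at 37 °C. CellTiter-Glo for relative cell number; IC50 by four-parameter curve fit.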
row,IC50,SMILES
1,69 nM,COc1cc2c(Oc3ccc(NC(=O)C4(C(=O)Nc5ccc(F)cc5)CC4)cc3F)ccnc2cc1OCCCN1CCOCC1 [FORETINIB]
2,> 2000 nM,CCc1cc2c(cc1N1CCC(N3CCOCC3)CC1)C(C)(C)c1[nH]c3cc(C#N)ccc3c1C2=O [ALECTINIB]

# Tested on: BaF3
# Assay: Antiproliferative activity against mouse BaF3 cells harboring CD74-ROS1 L2026M mutant assessed as reduction in cell viability incubated for 72 hrs by CellTiter-Glo assay
# Type: functional, cell-based
# Settings: BaF3, 72 h
# Outline: as §3
row,IC50,SMILES
1,8.6 nM,COc1cc2c(Oc3ccc(NC(=O)C4(C(=O)Nc5ccc(F)cc5)CC4)cc3F)ccnc2cc1OCCCN1CCOCC1 [FORETINIB]
2,> 2000 nM,CCc1cc2c(cc1N1CCC(N3CCOCC3)CC1)C(C)(C)c1[nH]c3cc(C#N)ccc3c1C2=O [ALECTINIB]

# Target: Proto-oncogene tyrosine-protein kinase ROS (Homo sapiens, UniProt P08922, L2026M)
# Assay: Binding affinity to recombinant human ROS1 L2026M mutant assessed as inhibition constant in presence of ATP by microfluidic mobility shift assay
# Settings: not given
row,Ki,SMILES
1,2000 nM,CCc1cc2c(cc1N1CCC(N3CCOCC3)CC1)C(C)(C)c1[nH]c3cc(C#N)ccc3c1C2=O [ALECTINIB]

# Tested on: Proto-oncogene tyrosine-protein kinase ROS (Homo sapiens), P08922 [G2032R]
# Assay: Binding affinity to recombinant human ROS1 G2032R mutant assessed as inhibition constant in presence of ATP by microfluidic mobility shift assay
# Settings: not given
row,Kis,SMILES
1,> 3000 nM,CCc1cc2c(cc1N1CCC(N3CCOCC3)CC1)C(C)(C)c1[nH]c3cc(C#N)ccc3c1C2=O [ALECTINIB]

# Tested on: HCC78
# Assay: Antiproliferative activity against human HCC78 cells assessed as reduction in cell viability incubated for 72 hrs by CellTiter-Glo assay
# Type: functional, cell-based
# Settings: HCC78, 72 h
# Outline: as §2
row,IC50,SMILES
1,21 nM,COc1cc2c(Oc3ccc(NC(=O)C4(C(=O)Nc5ccc(F)cc5)CC4)cc3F)ccnc2cc1OCCCN1CCOCC1 [FORETINIB]
2,> 1000 nM,CCc1cc2c(cc1N1CCC(N3CCOCC3)CC1)C(C)(C)c1[nH]c3cc(C#N)ccc3c1C2=O [ALECTINIB]

# Tested on: BaF3
# Assay: cells
# Settings: Mus musculus, BaF3, 72 h
row,IC50,SMILES
1,11 nM,COc1cc2c(Oc3ccc(NC(=O)C4(C(=O)Nc5ccc(F)cc5)CC4)cc3F)ccnc2cc1OCCCN1CCOCC1 [FORETINIB]
2,> 2000 nM,CCc1cc2c(cc1N1CCC(N3CCOCC3)CC1)C(C)(C)c1[nH]c3cc(C#N)ccc3c1C2=O [ALECTINIB]
